Results from ChEMBL document CHEMBL4706563, “Triphenylethylene analogues: Design, synthesis and evaluation of antitumor activity and topoisomerase inhibitors” (Eur J Med Chem, 2020).
Active and inactive are the calls of the source. No cut-off for these calls is given here.

How the values were obtained:
Format in all cases: functional
SR = assay: Antiproliferative activity against human SR cells assessed as growth inhibition at 10 uM relative to control; conditions: read-out: GI
Method in brief: (§1)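 NCI 60 human tumour cell line panel screen. Compounds tested at a single dose and growth inhibition (%) determined for each line.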

CCRF-CEM = assay: Antiproliferative activity against human CCRF-CEM cells assessed as growth inhibition at 10 uM relative to control; conditions: read-out: GI
Method in brief: (§2)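 Single-dose screen run by the US National Cancer Institute across its 60-human tumour cell line panel. Each compound was tested at one concentration. Percent growth inhibition was recorded for each cell line.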

HL-60(TB) = assay: Antiproliferative activity against human HL-60(TB) cells assessed as growth inhibition at 10 uM relative to control; conditions: read-out: GI
K562 = assay: Antiproliferative activity against human K562 cells assessed as growth inhibition at 10 uM relative to control; conditions: read-out: GI; method in brief: as §2
MOLT-4 = assay: Antiproliferative activity against human MOLT-4 cells assessed as growth inhibition at 10 uM relative to control; conditions: read-out: GI; method in brief: as §2
RPMI-8226 = assay: Antiproliferative activity against human RPMI-8226 cells assessed as growth inhibition at 10 uM relative to control; conditions: read-out: GI; method in brief: as §2
A549 = assay: Antiproliferative activity against human A549 cells assessed as growth inhibition at 10 uM relative to control; conditions: read-out: GI; method in brief: as §2
EKVX = assay: Antiproliferative activity against human EKVX cells assessed as growth inhibition at 10 uM relative to control; conditions: read-out: GI; method in brief: as §2
HOP-62 = assay: Antiproliferative activity against human HOP-62 cells assessed as growth inhibition at 10 uM relative to control; conditions: read-out: GI; method in brief: as §2
HOP-92 = assay: Antiproliferative activity against human HOP-92 cells assessed as growth inhibition at 10 uM relative to control; conditions: read-out: GI; method in brief: as §2
NCI-H226 = assay: Antiproliferative activity against human NCI-H226 cells assessed as growth inhibition at 10 uM relative to control; conditions: read-out: GI; method in brief: as §2
NCI-H23 = assay: Antiproliferative activity against human NCI-H23 cells assessed as growth inhibition at 10 uM relative to control; method in brief: as §2
NCI-H322M = assay: Antiproliferative activity against human NCI-H322M cells assessed as growth inhibition at 10 uM relative to control; conditions: read-out: GI; method in brief: as §2
NCI-H460 = assay: Antiproliferative activity against human NCI-H460 cells assessed as growth inhibition at 10 uM relative to control; conditions: read-out: GI; method in brief: as §2
NCI-H522 = assay: Antiproliferative activity against human NCI-H522 cells assessed as growth inhibition at 10 uM relative to control; conditions: read-out: GI; method in brief: as §2
COLO 205 = assay: Antiproliferative activity against human COLO 205 cells assessed as growth inhibition at 10 uM relative to control; conditions: read-out: GI; method in brief: as §2
HCC 2998 = assay: Antiproliferative activity against human HCC 2998 cells assessed as growth inhibition at 10 uM relative to control; method in brief: as §2
HCT-116 = assay: Antiproliferative activity against human HCT-116 cells assessed as growth inhibition at 10 uM relative to control; conditions: read-out: GI; method in brief: as §2
HCT-15 = assay: Antiproliferative activity against human HCT-15 cells assessed as growth inhibition at 10 uM relative to control; conditions: read-out: GI; method in brief: as §2
HT-29 = assay: Antiproliferative activity against human HT29 cells assessed as growth inhibition at 10 uM relative to control; conditions: read-out: GI; method in brief: as §2
KM12 = assay: Antiproliferative activity against human KM12 cells assessed as growth inhibition at 10 uM relative to control; conditions: read-out: GI; method in brief: as §2
SW-620 = assay: Antiproliferative activity against human SW-620 cells assessed as growth inhibition at 10 uM relative to control; conditions: read-out: GI; method in brief: as §1
SF-295 = assay: Antiproliferative activity against human SF-295 cells assessed as growth inhibition at 10 uM relative to control; method in brief: as §2
SF-539 = assay: Antiproliferative activity against human SF-539 cells assessed as growth inhibition at 10 uM relative to control; conditions: read-out: GI; method in brief: as §2
SNB-19 = assay: Antiproliferative activity against human SNB-19 cells assessed as growth inhibition at 10 uM relative to control; method in brief: as §1
SNB-75 = assay: Antiproliferative activity against human SNB-75 cells assessed as growth inhibition at 10 uM relative to control; conditions: read-out: GI; method in brief: as §1
U-251 = assay: Antiproliferative activity against human U251 cells assessed as growth inhibition at 10 uM relative to control; conditions: read-out: GI; method in brief: as §1
LOX IMVI = assay: Antiproliferative activity against human LOX IMVI cells assessed as growth inhibition at 10 uM relative to control; conditions: read-out: GI; method in brief: as §2

## C/C(=C(/c1ccccc1)c1ccc(OCC(O)CN2CCOCC2)cc1)c1ccccc1 (stereo not drawn)
SR
  inhibition of growth at 10 µM: 52.8%
CCRF-CEM
  inhibition of growth at 10 µM: 19.6%
HL-60(TB)
  inhibition of growth at 10 µM: 39.3%
K562
  inhibition of growth at 10 µM: 80.3%
MOLT-4
  inhibition of growth at 10 µM: 38.5%
RPMI-8226
  inhibition of growth at 10 µM: 25%
A549
  inhibition of growth at 10 µM: 12.8%
EKVX
  inhibition of growth at 10 µM: 3.36%
HOP-62
  inhibition of growth at 10 µM: 9.9%
HOP-92
  inhibition of growth at 10 µM: 19.8%
NCI-H226
  inhibition of growth at 10 µM: 3.44%
NCI-H23
  growth inhibition (GI): inactive
NCI-H322M
  inhibition of growth at 10 µM: 4.48%
NCI-H460
  inhibition of growth at 10 µM: 7.41%
NCI-H522
  inhibition of growth at 10 µM: 26.7%
COLO 205
  inhibition of growth at 10 µM: 30.6%
HCC 2998
  growth inhibition (GI): inactive
HCT-116
  inhibition of growth at 10 µM: 53.6%
HCT-15
  inhibition of growth at 10 µM: 46.2%
HT-29
  inhibition of growth at 10 µM: 86.9%
KM12
  inhibition of growth at 10 µM: 36.4%
SW-620
  inhibition of growth at 10 µM: 11.4%
SF-295
  growth inhibition (GI): inactive
SF-539
  inhibition of growth at 10 µM: 25.8%
SNB-19
  growth inhibition (GI): inactive
SNB-75
  inhibition of growth at 10 µM: 8.61%
U-251
  inhibition of growth at 10 µM: 19.9%
LOX IMVI
  inhibition of growth at 10 µM: 12.2%
